From ChEMBL document CHEMBL1136304, “Synthesis and structure-activity relationships of thieno[2,3-d]pyrimidine-2,4-dione derivatives as potent GnRH receptor antagonists” (Bioorg Med Chem Lett, 2003)

System: not listed separately
Experiment: pKa value was determined
Format: physicochemical
Conditions: not given

**Q.** With `CONC(=O)Nc1ccc(-c2sc3c(c2CN(C)Cc2ccccc2)c(=O)n(-c2ccccc2)c(=O)n3Cc2c(F)cccc2F)cc1` [SUFUGOLIX] as the molecule, how does the pKa read?
**A.** Its pKa is 5.

Target: T1, Gonadotropin-releasing hormone receptor (Homo sapiens, UniProt P30968)
T1 sequence (P30968 whole entry): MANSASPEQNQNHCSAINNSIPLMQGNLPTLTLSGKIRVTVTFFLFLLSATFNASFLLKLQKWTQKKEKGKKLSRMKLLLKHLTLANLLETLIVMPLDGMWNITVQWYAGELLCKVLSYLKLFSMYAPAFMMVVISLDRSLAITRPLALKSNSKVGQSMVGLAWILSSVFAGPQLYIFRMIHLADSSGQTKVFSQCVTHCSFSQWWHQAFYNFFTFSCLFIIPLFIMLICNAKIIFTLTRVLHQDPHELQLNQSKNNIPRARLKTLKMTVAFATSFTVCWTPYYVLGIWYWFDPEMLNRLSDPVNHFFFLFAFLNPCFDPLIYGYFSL
Experiment: Binding affinity towards human gonadotropin-releasing hormone receptor
Conditions: not given
Procedure, shortened: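 Cloned human GnRH receptor stably expressed in HEK293 cells, binding measured in a 96-well filtration format. Results expressed as Ki. Key compounds were run in 3–8 independent experiments.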

**Q.** Which Ki does the source give for `CN(CCc1ccccc1)Cc1c(-c2ccc([N+](=O)[O-])cc2)sc2c1c(=O)n(-c1ccccc1)c(=O)n2Cc1c(F)cccc1F` here?
**A.** Its Ki is 170 nM.

**Q.** With `O=c1c2c(CN3CCNCC3)c(-c3ccc([N+](=O)[O-])cc3)sc2n(Cc2c(F)cccc2F)c(=O)n1-c1ccccc1` as the molecule, how does the Ki read?
**A.** The Ki was 460 nM.

**Q.** Which Ki does the source give for `CCN(CC)CCN(C)Cc1c(-c2ccc([N+](=O)[O-])cc2)sc2c1c(=O)n(-c1ccccc1)c(=O)n2Cc1c(F)cccc1F` here?
**A.** Its Ki is 76 nM.

**Q.** With `CN(Cc1ccccc1)Cc1c(-c2ccc([N+](=O)[O-])cc2)sc2c1c(=O)n(-c1ccccc1)c(=O)n2Cc1c(F)cccc1F` as the molecule, how does the Ki read?
**A.** The Ki was 180 nM.

**Q.** With `CC(C)C(=O)Nc1ccc(-c2sc3c(c2CN(C)Cc2ccccc2)c(=O)n(-c2ccccc2)c(=O)n3Cc2c(F)cccc2F)cc1` as the molecule, how does the Ki read?
**A.** The Ki was 2.9 nM.

**Q.** Which Ki does the source give for `CCNc1ccc(-c2sc3c(c2CN(C)Cc2ccccc2)c(=O)n(-c2ccccc2)c(=O)n3Cc2c(F)cccc2F)cc1` here?
**A.** Its Ki is 11 nM.

**Q.** For `CN(Cc1ccccc1)Cc1c(-c2ccc(NC(=O)CCN)cc2)sc2c1c(=O)n(-c1ccccc1)c(=O)n2Cc1c(F)cccc1F`, which Ki is on record?
**A.** The Ki was 360 nM.

**Q.** Which Ki does the source give for `CC(=O)Nc1ccc(-c2sc3c(c2CN(C)Cc2ccccc2)c(=O)n(-c2ccccc2)c(=O)n3Cc2c(F)cccc2F)cc1` here?
**A.** The Ki was 4.1 nM.

**Q.** Which Ki does the source give for `CC(C)CC(N)C(=O)Nc1ccc(-c2sc3c(c2CN(C)Cc2ccccc2)c(=O)n(-c2ccccc2)c(=O)n3Cc2c(F)cccc2F)cc1` (single isomer, unassigned) here?
**A.** Its Ki is 58 nM.

**Q.** With `CN(C)Cc1c(-c2ccc([N+](=O)[O-])cc2)sc2c1c(=O)n(-c1ccccc1)c(=O)n2Cc1c(F)cccc1F` as the molecule, how does the Ki read?
**A.** The Ki was 640 nM.

**Q.** For `C[C@H](N)C(=O)Nc1ccc(-c2sc3c(c2CN(C)Cc2ccccc2)c(=O)n(-c2ccccc2)c(=O)n3Cc2c(F)cccc2F)cc1`, which Ki is on record?
**A.** Its Ki is 43 nM.

**Q.** For `CC(C)Nc1ccc(-c2sc3c(c2CN(C)Cc2ccccc2)c(=O)n(-c2ccccc2)c(=O)n3Cc2c(F)cccc2F)cc1`, which Ki is on record?
**A.** Its Ki is 88 nM.

**Q.** With `CN(Cc1ccccc1)Cc1c(-c2ccc(N(C)C)cc2)sc2c1c(=O)n(-c1ccccc1)c(=O)n2Cc1c(F)cccc1F` as the molecule, how does the Ki read?
**A.** The Ki was 61 nM.

**Q.** For `CN(Cc1ccccc1)Cc1c(-c2ccc(NC(=O)C(F)(F)F)cc2)sc2c1c(=O)n(-c1ccccc1)c(=O)n2Cc1c(F)cccc1F`, which Ki is on record?
**A.** Its Ki is 16 nM.

**Q.** For `CN(Cc1ccccc1)Cc1c(-c2ccc(N)cc2)sc2c1c(=O)n(-c1ccccc1)c(=O)n2Cc1c(F)cccc1F`, which Ki is on record?
**A.** Its Ki is 36 nM.

**Q.** With `COCCN(C)Cc1c(-c2ccc([N+](=O)[O-])cc2)sc2c1c(=O)n(-c1ccccc1)c(=O)n2Cc1c(F)cccc1F` as the molecule, how does the Ki read?
**A.** The Ki was 170 nM.

**Q.** For `CN(Cc1ccccn1)Cc1c(-c2ccc([N+](=O)[O-])cc2)sc2c1c(=O)n(-c1ccccc1)c(=O)n2Cc1c(F)cccc1F`, which Ki is on record?
**A.** Its Ki is 9 nM.

**Q.** With `CN(Cc1ccccc1)Cc1c(-c2ccc(NC(=O)CCCN)cc2)sc2c1c(=O)n(-c1ccccc1)c(=O)n2Cc1c(F)cccc1F` as the molecule, how does the Ki read?
**A.** The Ki was 300 nM.

**Q.** For `CN(CCc1ccccn1)Cc1c(-c2ccc([N+](=O)[O-])cc2)sc2c1c(=O)n(-c1ccccc1)c(=O)n2Cc1c(F)cccc1F`, which Ki is on record?
**A.** Its Ki is 0.6 nM.

**Q.** For `CC(C)CNc1ccc(-c2sc3c(c2CN(C)Cc2ccccc2)c(=O)n(-c2ccccc2)c(=O)n3Cc2c(F)cccc2F)cc1`, which Ki is on record?
**A.** The Ki was 17 nM.

**Q.** For `CCCCN(C)Cc1c(-c2ccc([N+](=O)[O-])cc2)sc2c1c(=O)n(-c1ccccc1)c(=O)n2Cc1c(F)cccc1F`, which Ki is on record?
**A.** The Ki was 270 nM.

**Q.** For `CN(Cc1ccccc1)Cc1c(-c2ccc(NC(=O)CN)cc2)sc2c1c(=O)n(-c1ccccc1)c(=O)n2Cc1c(F)cccc1F`, which Ki is on record?
**A.** The Ki was 150 nM.

System: not listed separately
Experiment: Partition coefficient (logP)
Format: physicochemical
Conditions: octanol/water

**Q.** Which logP does the source give for `CONC(=O)Nc1ccc(-c2sc3c(c2CN(C)Cc2ccccc2)c(=O)n(-c2ccccc2)c(=O)n3Cc2c(F)cccc2F)cc1` [SUFUGOLIX] here?
**A.** The logP was 6.5.

Target: T2, Gonadotropin-releasing hormone receptor (Rattus norvegicus, UniProt P30969)
T2 sequence (P30969 whole entry): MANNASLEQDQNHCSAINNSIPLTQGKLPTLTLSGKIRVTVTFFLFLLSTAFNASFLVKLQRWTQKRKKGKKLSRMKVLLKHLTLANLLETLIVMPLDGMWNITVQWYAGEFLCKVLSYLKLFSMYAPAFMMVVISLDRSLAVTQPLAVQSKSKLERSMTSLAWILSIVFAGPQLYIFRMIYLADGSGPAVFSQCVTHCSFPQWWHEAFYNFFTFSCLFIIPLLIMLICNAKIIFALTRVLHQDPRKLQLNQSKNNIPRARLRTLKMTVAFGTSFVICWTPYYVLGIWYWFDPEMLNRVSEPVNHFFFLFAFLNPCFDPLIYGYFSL
Experiment: Binding affinity towards rat Gonadotropin-releasing hormone receptor
Conditions: not given

**Q.** Which IC50 does the source give for `Cc1cc(-c2c(OCC[C@@H]3CCN3)c3cc(C(=O)Nc4ccncn4)c(Cl)cc3[nH]c2=O)cc(C)c1C` here?
**A.** Its IC50 is 4 nM.
